Data on 14 molecules can be found in ChEMBL document CHEMBL3593168, “Structure-Based Design of Macrocyclic Coagulation Factor VIIa Inhibitors” (J Med Chem, 2015).

SMILES strings stand for the structures. A value given as a limit tells only on which side of the number the result lay.

By Ki is commonly meant the equilibrium dissociation constant of an inhibitor or competing ligand from its target.

Assay [1] addresses Coagulation factor VII/tissue factor (Homo sapiens, UniProt P08709). Kind of assay: Inhibition of human recombinant TF/F7a complex using S2288 as substrate preincubated for 15 mins followed by protein addition measured for 60 mins. Type of assay: protein-complex assay. A digest of the protocol: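 Ki measured against recombinant human TF/FVIIa enzyme at room temperature (25 °C) and averaged from two experiments.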

The next assay addresses Coagulation factor IX (Homo sapiens, UniProt P00740). Kind of assay: Inhibition of human F9a measured for 30 mins. A digest of the protocol:
(§1)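 Ki measured against purified human enzymes (APC, FXa, FIXa, plasma kallikrein, thrombin, trypsin) at room temperature (25 °C) and averaged from two experiments.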

The target of a further assay is Coagulation factor X (Homo sapiens, UniProt P00742). Kind of assay: Inhibition of human F10a using S2222 as substrate measured for 30 mins. The method, boiled down: as §1
Coagulation factor X, sequence (P00742 41-179 limits assumed): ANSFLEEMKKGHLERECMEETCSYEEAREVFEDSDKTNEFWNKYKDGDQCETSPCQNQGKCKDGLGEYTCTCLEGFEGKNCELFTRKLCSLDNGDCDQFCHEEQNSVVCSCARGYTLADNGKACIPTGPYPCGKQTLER
Coagulation factor X, sequence (P00742 235-488 limits assumed): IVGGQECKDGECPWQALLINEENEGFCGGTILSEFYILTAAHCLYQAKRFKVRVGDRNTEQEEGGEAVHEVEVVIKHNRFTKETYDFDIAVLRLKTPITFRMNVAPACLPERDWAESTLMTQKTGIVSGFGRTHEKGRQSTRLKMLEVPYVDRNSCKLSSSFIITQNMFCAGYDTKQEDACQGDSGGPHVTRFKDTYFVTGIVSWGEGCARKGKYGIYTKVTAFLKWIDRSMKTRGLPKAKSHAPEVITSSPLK
The next assay has as its target Prothrombin (Homo sapiens, UniProt P00734). In words: Inhibition of human thrombin using S2238 as substrate measured for 30 mins. The method, boiled down:
as §1

Assay [2] concerns the target Vitamin K-dependent protein C (Homo sapiens, UniProt P04070). Kind of assay: Inhibition of human APC measured for 30 mins. A digest of the protocol:
as §1

The target of the next assay is Trypsin (Homo sapiens, UniProt P07477+P07478+P35030). Kind of assay: Inhibition of human trypsin measured for 30 mins. Type of assay: protein assay. A digest of the protocol:
as §1

The next assay concerns the target Plasma kallikrein (Homo sapiens, UniProt P03952). Kind of assay: Inhibition of human plasma kallikrein using S2302 as substrate measured for 30 mins. A digest of the protocol:
as §1

The next assay addresses Kallikrein-1 (Homo sapiens, UniProt P06870). Kind of assay: Inhibition of human tissue kallikrein 1 measured for 30 mins. A digest of the protocol: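 Purified human tissue kallikrein-1 assayed at 37 °C. Ki averaged from two experiments.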
For another assay, the system named is Plasma. In words: Anticoagulant activity in F7-deficient human plasma assessed as concentration required to double prothrombin time. Type of assay: functional.

Plasma kallikrein, sequence (P03952 20-390 limits assumed): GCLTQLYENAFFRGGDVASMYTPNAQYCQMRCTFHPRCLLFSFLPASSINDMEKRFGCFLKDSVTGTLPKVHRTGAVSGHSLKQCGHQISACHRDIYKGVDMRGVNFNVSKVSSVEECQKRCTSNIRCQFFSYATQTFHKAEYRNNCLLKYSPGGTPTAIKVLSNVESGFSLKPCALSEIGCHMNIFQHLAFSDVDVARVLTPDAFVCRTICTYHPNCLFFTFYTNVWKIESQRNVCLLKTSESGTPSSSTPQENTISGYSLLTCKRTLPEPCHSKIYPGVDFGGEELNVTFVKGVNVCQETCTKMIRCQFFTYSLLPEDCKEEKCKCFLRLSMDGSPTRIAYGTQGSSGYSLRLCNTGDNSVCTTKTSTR
Plasma kallikrein, sequence (P03952 391-638 limits assumed): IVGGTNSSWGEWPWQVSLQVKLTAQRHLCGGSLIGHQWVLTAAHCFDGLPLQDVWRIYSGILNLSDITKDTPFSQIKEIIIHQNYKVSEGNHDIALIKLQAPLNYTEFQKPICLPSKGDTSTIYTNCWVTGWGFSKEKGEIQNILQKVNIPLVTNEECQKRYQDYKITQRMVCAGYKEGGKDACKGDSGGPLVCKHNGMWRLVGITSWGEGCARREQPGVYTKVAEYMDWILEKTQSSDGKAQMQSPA
Coagulation factor IX, sequence (P00740 47-191 limits assumed): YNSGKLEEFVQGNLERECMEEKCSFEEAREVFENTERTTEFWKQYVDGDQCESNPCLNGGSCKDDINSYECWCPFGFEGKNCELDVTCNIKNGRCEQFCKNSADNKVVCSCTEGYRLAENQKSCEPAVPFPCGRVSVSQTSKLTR
Coagulation factor IX, sequence (P00740 227-461 limits assumed): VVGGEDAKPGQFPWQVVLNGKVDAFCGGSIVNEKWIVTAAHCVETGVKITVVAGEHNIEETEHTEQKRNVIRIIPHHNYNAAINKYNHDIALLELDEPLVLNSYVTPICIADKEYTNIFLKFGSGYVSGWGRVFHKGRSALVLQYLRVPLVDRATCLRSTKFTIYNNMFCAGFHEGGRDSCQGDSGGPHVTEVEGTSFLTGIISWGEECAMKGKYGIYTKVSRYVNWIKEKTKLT
Coagulation factor VII/tissue factor, sequence (P08709 61-212 limits assumed): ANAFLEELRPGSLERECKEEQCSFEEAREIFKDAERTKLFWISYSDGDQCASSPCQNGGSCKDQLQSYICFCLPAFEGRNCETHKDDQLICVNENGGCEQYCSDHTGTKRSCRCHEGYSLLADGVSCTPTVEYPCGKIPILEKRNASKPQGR
Coagulation factor VII/tissue factor, sequence (P08709 213-466 limits assumed): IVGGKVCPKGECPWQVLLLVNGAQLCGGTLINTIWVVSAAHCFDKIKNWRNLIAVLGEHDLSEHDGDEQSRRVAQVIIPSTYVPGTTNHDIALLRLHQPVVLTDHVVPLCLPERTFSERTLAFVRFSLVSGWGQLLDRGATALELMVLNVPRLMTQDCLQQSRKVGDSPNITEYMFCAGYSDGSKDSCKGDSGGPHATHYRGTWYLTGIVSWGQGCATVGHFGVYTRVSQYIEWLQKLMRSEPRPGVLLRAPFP
Coagulation factor VII/tissue factor, sequence (P13726 33-295 partner limits assumed): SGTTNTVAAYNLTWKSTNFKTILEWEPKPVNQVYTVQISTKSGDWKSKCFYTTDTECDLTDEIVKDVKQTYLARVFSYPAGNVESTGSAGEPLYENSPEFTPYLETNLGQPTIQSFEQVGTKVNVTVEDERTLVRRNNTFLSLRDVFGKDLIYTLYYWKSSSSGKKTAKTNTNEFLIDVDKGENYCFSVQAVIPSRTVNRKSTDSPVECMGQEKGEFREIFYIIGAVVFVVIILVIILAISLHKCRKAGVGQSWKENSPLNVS
Vitamin K-dependent protein C, sequence (P04070 43-197 limits assumed): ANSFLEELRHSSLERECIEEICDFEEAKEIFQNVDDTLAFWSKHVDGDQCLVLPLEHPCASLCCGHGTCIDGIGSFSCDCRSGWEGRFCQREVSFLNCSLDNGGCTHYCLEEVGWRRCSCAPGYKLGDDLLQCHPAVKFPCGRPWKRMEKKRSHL
Vitamin K-dependent protein C, sequence (P04070 212-461 limits assumed): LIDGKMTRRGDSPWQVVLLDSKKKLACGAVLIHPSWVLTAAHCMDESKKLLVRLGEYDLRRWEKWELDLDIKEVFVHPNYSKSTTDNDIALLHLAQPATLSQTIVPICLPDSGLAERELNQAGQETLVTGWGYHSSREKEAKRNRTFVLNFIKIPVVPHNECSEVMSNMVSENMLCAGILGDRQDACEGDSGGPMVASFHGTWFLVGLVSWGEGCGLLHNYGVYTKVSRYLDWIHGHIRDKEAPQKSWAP
Kallikrein-1, sequence (P06870 whole entry): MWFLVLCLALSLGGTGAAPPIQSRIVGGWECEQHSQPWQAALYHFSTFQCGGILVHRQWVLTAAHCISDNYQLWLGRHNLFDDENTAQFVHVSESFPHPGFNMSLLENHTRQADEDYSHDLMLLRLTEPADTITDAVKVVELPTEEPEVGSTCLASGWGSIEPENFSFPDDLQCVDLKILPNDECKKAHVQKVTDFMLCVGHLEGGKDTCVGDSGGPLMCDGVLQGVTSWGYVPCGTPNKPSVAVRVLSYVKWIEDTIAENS

Take `CC(C)S(=O)(=O)c1ccc2cc1CNC(=O)[C@H](Nc1ccc3c(N)nccc3c1)c1ccc(cc1)CCCC(=O)N2`: the inhibition constant (Ki) was 0.0052 µM in assay [1]; more than 35 µM at Coagulation factor IX; 3.3 µM at Coagulation factor X; 4 µM at Prothrombin; 1.8 µM in [2]; 3 µM at Trypsin. The Ki came out at 3.6 µM on Plasma kallikrein and 0.1 µM at Kallikrein-1. Also, the 2PT in the assay on Plasma was 1.4 µM.

For `CC(C)(C)S(=O)(=O)c1ccc2cc1CNC(=O)C(Nc1ccc3c(N)nccc3c1)c1ccc(cc1)CCCC(=O)N2` (racemic), the Ki was 0.03 µM in assay [1]; more than 35 µM on Coagulation factor IX; 4.8 µM on Coagulation factor X; more than 13 µM on Prothrombin; 14 µM in assay [2]; more than 6 µM on Trypsin. Moreover, the Ki on Plasma kallikrein was more than 6 µM; at Kallikrein-1 it was 0.022 µM. Also, the 2PT in the assay on Plasma turned out to be 8.6 µM.

`Nc1nccc2cc(NC3C(=O)NCc4cccc(c4)NC(=O)CCCOc4ccc3cc4)ccc12` (stereo not drawn): the Ki in [1] turned out to be 4.6 µM.

With `CCS(=O)(=O)c1ccc2cc1CNC(=O)[C@H](Nc1ccc3c(N)nccc3c1)c1ccc(cc1)CCCC(=O)N2`, the Ki in assay [1] is 0.008 µM; on Coagulation factor IX it was more than 35 µM; at Coagulation factor X, 3.2 µM; at Prothrombin, 5.8 µM; in assay [2], 1.3 µM; on Trypsin, 3.6 µM. The values for the inhibition constant Ki at Plasma kallikrein and at Kallikrein-1 were 4.6 µM and 0.1 µM, respectively. In addition, the 2PT in the assay on Plasma is 1.6 µM.

In the case of `Nc1nccc2cc(NC3C(=O)NCc4cccc(c4)NC(=O)CCc4ccc3cc4)ccc12` (stereo not drawn), in assay [1], the inhibitory constant (Ki) stood at 4.6 µM.

For `CCS(=O)(=O)c1ccc2cc1CNC(=O)[C@H](Nc1ccc3c(N)nccc3c1)c1ccc(c(C)c1)CCCC(=O)N2`, the Ki in assay [1] was 0.0016 µM; at Coagulation factor IX, 16 µM; on Coagulation factor X, 1 µM; at Prothrombin, 6.7 µM; in [2], 0.83 µM; at Trypsin, 2.7 µM. Also, the inhibition constant (Ki) at Plasma kallikrein was determined as 1.7 µM; on Kallikrein-1, 0.1 µM. The 2PT in the assay with Plasma worked out at 1.2 µM.

With `Nc1nccc2cc(NC3C(=O)NCc4cccc(c4)NC(=O)CCCCc4ccc3cc4)ccc12` (stereo not drawn), the inhibition constant (Ki) in [1] is 6.1 µM.

With `CCS(=O)(=O)c1ccc2cc1CNC(=O)[C@H](Nc1ccc(C(=N)N)cc1)c1ccc(cc1)CCCC(=O)N2`, the inhibition constant (Ki) in assay [1] came to 0.0007 µM; on Coagulation factor IX, 34 µM; on Coagulation factor X, 5.5 µM; at Prothrombin it was 0.18 µM; in assay [2], 0.041 µM; at Trypsin, 0.058 µM. In addition, the values for the Ki on Plasma kallikrein and at Kallikrein-1 were 0.05 µM and 1.9 µM, respectively. Further, the 2PT with Plasma turned out to be 0.42 µM.

In the case of `Nc1nccc2cc(NC(C(=O)NCc3ccccc3)c3ccccc3)ccc12` (stereo not drawn), in [1], the Ki came out at 54 µM.

`CC(=O)Nc1ccc(S(=O)(=O)C(C)C)c([C@H]2CCCN2C(=O)[C@H](Nc2ccc3c(N)nccc3c2)c2ccccc2)c1`: the Ki in assay [1] turned out to be 0.008 µM. Further, the 2PT in the assay with Plasma amounted to 12 µM.

`CC(=O)Nc1cccc(CNC(=O)C(Nc2ccc3c(N)nccc3c2)c2ccccc2)c1` (stereo not drawn): in assay [1], the Ki stood at 10 µM.

Turning to `Nc1nccc2cc(N[C@@H]3C(=O)NCc4cccc(c4)NC(=O)CCCc4ccc3cc4)ccc12`, in assay [1], the Ki was more than 18 µM.

Take `Nc1nccc2cc(N[C@H]3C(=O)NCc4cccc(c4)NC(=O)CCCc4ccc3cc4)ccc12`: the Ki is 0.4 µM in assay [1]; more than 35 µM on Coagulation factor IX; more than 9 µM at Coagulation factor X; more than 13 µM on Prothrombin; 2.8 µM in [2]; more than 6 µM at Trypsin. Further, the Ki on Plasma kallikrein is more than 6 µM; at Kallikrein-1, 0.018 µM. The 2PT in the assay with Plasma turned out to be 26 µM.

Turning to `Nc1nccc2cc(NC3C(=O)NCc4cccc(c4)NC(=O)CCCc4ccc3cc4)ccc12` (stereo not drawn), the Ki in assay [1] stood at 0.92 µM.
